ChEMBL document CHEMBL3286094, “Synthesis and biological evaluation of novel bisbenzimidazoles as Escherichia coli topoisomerase IA inhibitors and potential antibacterial agents” (J Med Chem, 2014)
In brackets after ≈: the same amount, converted by molar mass.

Tests used:
[1] = Inhibition of Escherichia coli DNA topoisomerase-1A using supercoiled pHOT1 plasmid DNA as substrate assessed as inhibition of DNA relaxation after 30 mins by agarose gel electrophoresis
How it was run: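 Supercoiled plasmid DNA incubated with E. coli Topo IA in the presence of compound at […]. Relaxation products were resolved by electrophoresis on 1% agarose gel.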

[2] = system: Escherichia coli; assay: Antibacterial activity against Escherichia coli DH5[alpha] assessed as growth inhibition after 18 to 24 hrs by broth microdilution method; format: functional
[3] = system: Escherichia coli; assay: Antibacterial activity against Escherichia coli ATCC 25922 assessed as growth inhibition after 18 to 24 hrs by broth microdilution method; format: functional
[4] = system: Escherichia coli; assay: Bactericidal activity against Escherichia coli DH5[alpha] by agar plating method; format: functional
[5] = system: Escherichia coli; assay: Bactericidal activity against Escherichia coli ATCC 25922 by agar plating method; format: functional

| Compound | IC50 [1] [µM] | MIC50 [2] [µg/mL] | MIC50 [3] [µg/mL] | MIC90 [2] [µg/mL] | MIC90 [3] [µg/mL] | MBC [4] [µg/mL] | MBC [5] [µg/mL] |
| --- | --- | --- | --- | --- | --- | --- | --- |
| CN(C)CCN1CCN(c2ccc3nc(-c4ccc5nc(-c6ccc(O)cc6)[nH]c5c4)[nH]c3c2)CC1 | 8 | 64 (≈ 133 µM) | > 128 | – | – | – | – |
| CCOc1ccc(-c2nc3ccc(-c4nc5ccc(N6CCN(CCNC(=O)C(F)(F)F)CC6)cc5[nH]4)cc3[nH]2)cc1 | 50.8 | 16 (≈ 27.7 µM) | 10.4 (≈ 18 µM) | 22.5 (≈ 39 µM) | 20.8 (≈ 36 µM) | 32 (≈ 55.4 µM) | 32 (≈ 55.4 µM) |
| COc1ccc(-c2nc3ccc(-c4nc5ccc(N6CCN(c7ccc(F)cc7)CC6)cc5[nH]4)cc3[nH]2)cc1OC | > 50 | > 128 | > 128 | – | – | – | – |
| CCN1CCN(c2ccc3nc(-c4ccc5nc(-c6ccc(OC)c(OC)c6)[nH]c5c4)[nH]c3c2)CC1 | 12.3 | – | 16 (≈ 33.2 µM) | – | 14.8 (≈ 30.7 µM) | 16 (≈ 33.2 µM) | 32 (≈ 66.3 µM) |
| COc1ccc(-c2nc3ccc(-c4nc5ccc(N6CCN(CCN(C)C)CC6)cc5[nH]4)cc3[nH]2)cc1OC | 3 | 128 (≈ 244 µM) | 128 (≈ 244 µM) | – | – | – | – |
| COc1ccc(-c2nc3ccc(-c4nc5ccc(N6CCN(c7ccccc7)CC6)cc5[nH]4)cc3[nH]2)cc1OC | 3.8 | > 128 | > 128 | – | – | – | – |
| O=C(NCCN1CCN(c2ccc3nc(-c4ccc5nc(-c6ccc(O)cc6)[nH]c5c4)[nH]c3c2)CC1)C(F)(F)F | 45.8 | > 128 | > 128 | – | – | – | – |
| COc1ccc(-c2nc3ccc(-c4nc5ccc(N6CCN(c7ccccc7C#N)CC6)cc5[nH]4)cc3[nH]2)cc1OC | 3.76 | > 128 | > 128 | – | – | – | – |

The next lines start with results.

| IC50 [1] [µM] | MIC50 [2] [µg/mL] | MIC50 [3] [µg/mL] | MIC90 [2] [µg/mL] | MIC90 [3] [µg/mL] | Compound | MBC [4] [µg/mL] | MBC [5] [µg/mL] |
| --- | --- | --- | --- | --- | --- | --- | --- |
| 5.8 | 64 (≈ 146 µM) | > 128 | 121 (≈ 276 µM) | – | CCN1CCN(c2ccc3nc(-c4ccc5nc(-c6ccc(O)cc6)[nH]c5c4)[nH]c3c2)CC1 | 128 (≈ 292 µM) | – |
| 20.3 | > 128 | > 128 | – | – | Oc1ccc(-c2nc3ccc(-c4nc5ccc(N6CCN(c7ccc(F)cc7)CC6)cc5[nH]4)cc3[nH]2)cc1 | – | – |
| > 50 | > 128 | > 128 | – | – | Oc1ccc(-c2nc3ccc(-c4nc5ccc(N6CCN(c7ccncc7)CC6)cc5[nH]4)cc3[nH]2)cc1 | – | – |
| 20.3 | > 128 | > 128 | – | – | COc1ccc(-c2nc3ccc(-c4nc5ccc(N6CCN(c7ccc(N)cc7)CC6)cc5[nH]4)cc3[nH]2)cc1OC | – | – |
| 20.8 | > 128 | > 128 | – | – | CCCN1CCN(c2ccc3nc(-c4ccc5nc(-c6ccc(O)cc6)[nH]c5c4)[nH]c3c2)CC1 | – | – |
| 60.3 | > 128 | > 128 | – | – | Oc1ccc(-c2nc3ccc(-c4nc5ccc(N6CCN(c7ccccc7)CC6)cc5[nH]4)cc3[nH]2)cc1 | – | – |
| 20.4 | > 128 | > 128 | – | – | N#Cc1ccccc1N1CCN(c2ccc3nc(-c4ccc5nc(-c6ccc(O)cc6)[nH]c5c4)[nH]c3c2)CC1 | – | – |
| > 50 | > 128 | > 128 | – | – | Oc1ccc(-c2nc3ccc(-c4nc5ccc(N6CCN(c7ncccn7)CC6)cc5[nH]4)cc3[nH]2)cc1 | – | – |
| 4.7 | 128 (≈ 255 µM) | > 128 | – | – | Nc1ccc(N2CCN(c3ccc4nc(-c5ccc6nc(-c7ccc(O)cc7)[nH]c6c5)[nH]c4c3)CC2)cc1 | – | – |
| > 50 | > 128 | > 128 | – | – | CCOc1ccc(-c2nc3ccc(-c4nc5ccc(N6CCN(c7ccncc7)CC6)cc5[nH]4)cc3[nH]2)cc1 | – | – |
